Measured values: ChEMBL document CHEMBL3871264, “Design of a novel thiophene inhibitor of 15-lipoxygenase-1 with both anti-inflammatory and neuroprotective properties” (Eur J Med Chem, 2016)
Calls of active or inactive are those of the source. The calls are words filed in the database; no cut-off is given here.

Assays:
[1] = biological target: T1, Polyunsaturated fatty acid lipoxygenase ALOX15 (Mus musculus) (UniProt P39654); test: Inhibition of 15-LOX-1 in C57bl/6 mouse precision-cut lung slices assessed as reduction in LPS-stimulated IL-12b mRNA expression level at 5 uM incubated for 20 hrs followed by LPS stimulation for 4 hrs in presence of linoleic acid by RT-qPCR analysis
T1 sequence (whole entry): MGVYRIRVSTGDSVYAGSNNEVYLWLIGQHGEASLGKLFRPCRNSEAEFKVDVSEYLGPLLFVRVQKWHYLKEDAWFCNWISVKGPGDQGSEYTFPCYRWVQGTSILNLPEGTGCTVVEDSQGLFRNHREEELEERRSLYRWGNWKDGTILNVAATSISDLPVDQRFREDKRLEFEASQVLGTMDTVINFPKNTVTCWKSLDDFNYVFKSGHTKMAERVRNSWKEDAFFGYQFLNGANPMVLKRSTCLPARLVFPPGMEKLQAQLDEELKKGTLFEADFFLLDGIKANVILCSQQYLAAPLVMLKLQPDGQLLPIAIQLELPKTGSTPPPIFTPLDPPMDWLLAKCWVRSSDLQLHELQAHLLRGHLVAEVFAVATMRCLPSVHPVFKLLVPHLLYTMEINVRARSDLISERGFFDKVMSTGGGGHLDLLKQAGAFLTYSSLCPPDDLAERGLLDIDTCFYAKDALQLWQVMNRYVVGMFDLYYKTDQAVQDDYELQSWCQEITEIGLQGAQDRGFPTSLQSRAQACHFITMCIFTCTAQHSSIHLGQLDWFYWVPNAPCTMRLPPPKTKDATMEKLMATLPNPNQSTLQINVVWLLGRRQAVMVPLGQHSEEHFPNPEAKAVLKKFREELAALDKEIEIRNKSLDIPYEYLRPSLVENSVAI
Summary of the method: (§1)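 Lung slices, 250 μm, were cut from agarose-filled lungs of male C57bl/6 mice aged 8-10 weeks and cultured at 37 °C in 5% CO2 in supplemented DMEM, 3 slices per well. Inhibitor was given for 20 h with 10 μM linoleic acid. For the last 4 h, 10 ng/ml LPS plus 10 ng/ml IFNγ were added. Read-out was RT-qPCR (10 ng cDNA, GAPDH assay included), in duplicate or triplicate wells, as fold change versus LPS/linoleic acid control, with 4-6 independent experiments.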

[2] = biological target: T1, Polyunsaturated fatty acid lipoxygenase ALOX15 (Mus musculus); test: Inhibition of 15-LOX-1 in mouse HT22 cells assessed as protection against glutamate-induced cell impedance at 10 uM incubated up to 8 hrs following glutamate challenge measured up to 20 hrs by real time cell viability assay; type: cell-based; details: HT-22
Summary of the method: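 HT-22 cells were seeded at 8x10^3 per well, incubated overnight, then given 4 mM glutamate. Inhibitor was either co-applied (1-20 µM; PD146176 at 1 µM) or added at 10 µM 2, 4, 6 or 8 h after glutamate. Impedance was recorded in real time for 16-20 h, with cell index normalized just before glutamate addition.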

[3] = biological target: T1, Polyunsaturated fatty acid lipoxygenase ALOX15 (Mus musculus); test: Inhibition of 15-LOX-1 in mouse HT22 cells assessed as inhibition of glutamate-induced lipid peroxidation at 10 uM incubated for 6 to 7 hrs by BODIPY 581/591 C11 staining based FACS analysis; type: cell-based; details: HT-22
Summary of the method: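 HT-22 cells were seeded at 5x10^4 per well and incubated overnight. They were then exposed to 4 mM glutamate in DMEM/10% FCS, with or without 10 µM test inhibitor or 1 µM PD146176, for 6-7 h or 14-16 h. Cells were stained with BODIPY 581/591 C11 at 2 µM final for 1 h at 37 °C. The red-to-green fluorescence shift was read by flow cytometry (488 nm excitation). At least 3 experiments were run, each in triplicate.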

[4] = biological target: T1, Polyunsaturated fatty acid lipoxygenase ALOX15 (Mus musculus); test: Inhibition of 15-LOX-1 in C57bl/6 mouse precision-cut lung slices assessed as reduction in LPS-stimulated IL-8 mRNA expression level at 50 uM incubated for 20 hrs followed by LPS stimulation for 4 hrs in presence of linoleic acid by RT-qPCR analysis; summary of the method: as §1
[5] = biological target: T1, Polyunsaturated fatty acid lipoxygenase ALOX15 (Mus musculus); test: Inhibition of 15-LOX-1 in mouse HT22 cells assessed as protection against glutamate-induced cell death by measuring increase in cell viability up to 20 uM cotreated with glutamate for 14 to 16 hrs by MTT assay; type: cell-based; details: HT-22
Summary of the method: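 HT-22 cells were seeded at 8x10^3 per well and incubated overnight. They were challenged with 4 mM glutamate in DMEM/10% FCS. Inhibitor was given either with glutamate (1-20 µM; PD146176 at 1 µM) or added at 5 or 10 µM 2, 4, 6 or 8 h after glutamate. After 14-16 h, MTT was added at 0.5 mg/mL for 1 h at 37 °C. Formazan was dissolved in DMSO and read at 570 nm minus 630 nm background, expressed relative to control. Three experiments were run with 6-8 replicates each.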

[6] = biological target: T2, Polyunsaturated fatty acid lipoxygenase ALOX15 (Homo sapiens) (UniProt P16050); test: Competitive inhibition of human 15-LOX-1 assessed as apparent Vmax at 15 uM by Lineweaver-Burk plot analysis (reference value: 1.6 +/- 0.2 10^-4abs/s)
T2 sequence (whole entry): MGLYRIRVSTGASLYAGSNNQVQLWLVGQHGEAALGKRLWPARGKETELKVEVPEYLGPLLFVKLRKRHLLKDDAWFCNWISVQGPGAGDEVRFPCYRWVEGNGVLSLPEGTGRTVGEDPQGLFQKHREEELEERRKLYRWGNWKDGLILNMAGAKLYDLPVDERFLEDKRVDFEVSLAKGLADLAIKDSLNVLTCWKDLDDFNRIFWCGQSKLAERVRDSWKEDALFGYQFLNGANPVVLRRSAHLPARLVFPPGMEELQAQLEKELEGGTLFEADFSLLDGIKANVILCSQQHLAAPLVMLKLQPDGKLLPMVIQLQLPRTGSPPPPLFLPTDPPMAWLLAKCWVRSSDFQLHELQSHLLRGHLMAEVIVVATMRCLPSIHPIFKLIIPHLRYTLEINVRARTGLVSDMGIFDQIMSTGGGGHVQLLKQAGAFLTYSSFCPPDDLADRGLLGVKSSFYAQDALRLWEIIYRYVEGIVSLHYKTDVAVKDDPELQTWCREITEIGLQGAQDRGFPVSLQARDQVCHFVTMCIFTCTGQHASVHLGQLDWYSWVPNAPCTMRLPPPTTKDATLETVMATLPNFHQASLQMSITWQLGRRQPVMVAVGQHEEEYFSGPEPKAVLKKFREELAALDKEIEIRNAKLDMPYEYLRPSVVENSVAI
Summary of the method: (§2)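 Purified enzyme activity was read as UV absorbance at 234 nm of the product formed from linoleic acid substrate, in 96-well format. Substrate-dependence runs were done with and without inhibitor. Apparent Km and Vmax were derived from Lineweaver-Burk plots.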

[7] = biological target: T2, Polyunsaturated fatty acid lipoxygenase ALOX15 (Homo sapiens); test: Competitive inhibition of human 15-LOX-1 assessed as apparent Vmax at 5 uM by Lineweaver-Burk plot analysis (reference value: 1.6 +/- 0.2 10^-4abs/s); summary of the method: as §2
[8] = biological target: T1, Polyunsaturated fatty acid lipoxygenase ALOX15 (Mus musculus); test: Inhibition of 15-LOX-1 in C57bl/6 mouse precision-cut lung slices assessed as reduction in LPS-stimulated iNOS mRNA expression level at 50 uM incubated for 20 hrs followed by LPS stimulation for 4 hrs in presence of linoleic acid by RT-qPCR analysis; summary of the method: as §1

inhibition [1]: Active | inhibition [3]: Active | inhibition [4]: 50% | Vmax(app) [6]: 1.6 ×10⁻⁴ abs/s | Vmax(app) [7]: 1.5 ×10⁻⁴ abs/s | inhibition [8]: 50%
Structure (SMILES): CCCCNC(=O)c1cc(-c2ccccc2)sc1N
inhibition [2]: Active | inhibition [5]: Dose-dependent effect
